ChEMBL document CHEMBL1141787, “Antifungal activity of artemisinin derivatives” (J Nat Prod, 2005)
Values after ≈ are worked out from the molar mass of the structure shown. Active and inactive are the calls of the source. The calls are words filed in the database; no cut-off is given here.

Experiments:
Type in all cases: functional, organism-based
Candida albicans [1] = experiment: Antifungal activity against Candida albicans ATCC 90028 at 50 ug/mL by modified NCCLS method
Method in brief: (§1)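 Broth microdilution following a modified NCCLS method. The inoculum was a subculture diluted in its incubation broth. Compounds were dissolved in DMSO, serially diluted in normal saline and tested in duplicate, at final concentrations starting at 50 µg/mL. Amphotericin B served as positive control, with media-only blanks. Turbidity was read at 630 nm before and after incubation. Percent growth was plotted against concentration to give IC50/MIC.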

Cryptococcus neoformans [2] = experiment: Antifungal activity against Cryptococcus neoformans ATCC 90113 at 50 ug/mL by modified NCCLS method; method in brief: as §1
Cryptococcus neoformans [3] = experiment: Antifungal activity against Cryptococcus neoformans ATCC 90113 by modified NCCLS method; method in brief: as §1
Candida albicans [4] = experiment: Antifungal activity against Candida albicans ATCC 90028 by modified NCCLS method; method in brief: as §1

SMILES | Activity (Candida albicans [1]) | Activity (Cryptococcus neoformans [2]) | IC50 (Cryptococcus neoformans [3]) | IC50 (Candida albicans [4]) | MIC (Cryptococcus neoformans [3]) | MIC (Candida albicans [4])
C=C1[C@@H](OCCO)O[C@@H]2O[C@]3(C)CC[C@H]4[C@H](C)CC[C@@H]1[C@@]24OO3 | inactive | inactive | 3 µg/mL (≈ 9.19 µM) | – | – | –
C[C@H]1[C@@H](O[C@H]2CC[C@H](O)CC2)O[C@@H]2O[C@]3(C)CC[C@H]4[C@H](C)CC[C@@H]1[C@@]24OO3 | inactive | inactive | 1 µg/mL (≈ 2.61 µM) | – | – | –
C[C@H]1[C@@H](Oc2ccc(O)cc2)O[C@@H]2O[C@]3(C)CC[C@H]4[C@H](C)CC[C@@H]1[C@@]24OO3 | inactive | inactive | 0.087 µg/mL (≈ 0.231 µM) | – | – | –
C[C@H]1[C@@H](O[C@H]2CC[C@@H](O)CC2)O[C@@H]2O[C@]3(C)CC[C@H]4[C@H](C)CC[C@@H]1[C@@]24OO3 | inactive | inactive | 0.9 µg/mL (≈ 2.35 µM) | – | – | –
CC1=CO[C@@H]2O[C@]3(C)CC[C@H]4[C@H](C)CC[C@@H]1[C@@]24O3 | inactive | inactive | 6 µg/mL (≈ 24 µM) | 30 µg/mL (≈ 120 µM) | – | –
C[C@H]1[C@@H](OCCCCO)O[C@@H]2O[C@]3(C)CC[C@H]4[C@H](C)CC[C@@H]1[C@@]24OO3 | inactive | inactive | 0.6 µg/mL (≈ 1.68 µM) | – | – | –
CO[C@@H]1O[C@@H]2O[C@]3(C)CC[C@H]4[C@H](C)CC[C@@H]([C@H]1C)[C@@]24OO3 | inactive | inactive | 1.5 µg/mL (≈ 5.03 µM) | – | – | –
C[C@H]1[C@@H](Oc2ccc(S)cc2)O[C@@H]2O[C@]3(C)CC[C@H]4[C@H](C)CC[C@@H]1[C@@]24OO3 | inactive | inactive | 0.31 µg/mL (≈ 0.79 µM) | – | – | –
CO[C@H]1O[C@@H]2OC3(C)CC[C@H]4[C@H](C)CC[C@@H]([C@H]1C)[C@@]24OO3 (single isomer, unassigned) [ARTEMETHER] | inactive | – | 0.6 µg/mL (≈ 2.01 µM) | – | 25 µg/mL (≈ 83.8 µM) | –
C=C1C(=O)O[C@@H]2OC3(C)CC[C@H]4[C@H](C)CC[C@@H]1[C@@]24OO3 (single isomer, unassigned) [ARTEMISITENE] | inactive | inactive | 0.045 µg/mL (≈ 0.161 µM) | – | – | –
C[C@H]1[C@@H](O)O[C@@H]2OC3(C)CC[C@H]4[C@H](C)CC[C@@H]1[C@@]24OO3 (single isomer, unassigned) [ARTENIMOL] | inactive | – | 0.09 µg/mL (≈ 0.317 µM) | 9 µg/mL (≈ 31.7 µM) | 12.5 µg/mL (≈ 44 µM) | –
CCO[C@@H]1O[C@@H]2O[C@]3(C)CC[C@H]4[C@H](C)CC[C@@H]([C@H]1C)[C@@]24OO3 [ALPHA-ARTEETHER] | inactive | – | 0.045 µg/mL (≈ 0.144 µM) | 3 µg/mL (≈ 9.6 µM) | 1.56 µg/mL (≈ 4.99 µM) | –
C[C@@H]1[C@H](O)[C@@H](C)/C=C/C=C/C=C/C=C/C=C/C=C/C=C/[C@H](O[C@@H]2O[C@H](C)[C@@H](O)[C@H](N)[C@@H]2O)C[C@@H]2O[C@](O)(C[C@@H](O)C[C@@H](O)[C@H](O)CC[C@@H](O)C[C@@H](O)CC(=O)O[C@H]1C)C[C@H](O)[C@H]2C(=O)O [AMPHOTERICIN B] | – | – | 0.35 µg/mL (≈ 0.379 µM) | 0.1 µg/mL (≈ 0.108 µM) | 0.625 µg/mL (≈ 0.676 µM) | 0.15 µg/mL (≈ 0.162 µM)
CC1=CO[C@@H]2O[C@]3(C)CC[C@H]4[C@H](C)CC[C@@H]1[C@@]24OO3 [ANHYDRODIHYDROARTEMISININ] | – | – | 0.045 µg/mL (≈ 0.169 µM) | 7 µg/mL (≈ 26.3 µM) | 0.195 µg/mL (≈ 0.732 µM) | 50 µg/mL (≈ 188 µM)
C[C@@H]1CC[C@H]2[C@@H](C)C(=O)O[C@@H]3O[C@@]4(C)CC[C@@H]1[C@]32OO4 [ARTEMISININ] | – | – | 2 µg/mL (≈ 7.08 µM) | 8 µg/mL (≈ 28.3 µM) | 50 µg/mL (≈ 177 µM) | 50 µg/mL (≈ 177 µM)
CCO[C@H]1O[C@@H]2O[C@@]3(C)CC[C@H]4[C@H](C)CC[C@@H]([C@H]1C)[C@@]24OO3 [ARTEMOTIL] | – | – | 0.085 µg/mL (≈ 0.272 µM) | 15 µg/mL (≈ 48 µM) | 3.13 µg/mL (≈ 10 µM) | 50 µg/mL (≈ 160 µM)
